Data: ChEMBL document CHEMBL1146555, “Bioactive novel polyphenols from the fruit of Manilkara zapota (Sapodilla)” (J Nat Prod, 2003)

Tests used:
[1] = system: Radical scavenging activity; experiment: Antioxidant activity assessed as DPPH radical scavenging activity after 30 mins; format: functional
Procedure, shortened: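 Test samples in DMSO mixed with 300 µM ethanolic DPPH, incubated 37 °C for 30 min, absorbance read at 515 nm. Final test concentrations typically 1-50 µg/mL. Percent inhibition relative to DMSO-treated control; IC50 = concentration scavenging 50% of DPPH radicals.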

[2] = system: SW480; experiment: Cytotoxicity against human SW480 cells after 72 hrs by MTT assay; format: functional, cell-based; details: SW480, 72 h
Procedure, shortened: (§1)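 Human colon cancer cells kept in DMEM with 10% FBS, 5% CO2, 37 °C, no antibiotics. About 3.0 × 10^4 cells per well, grown to 40% confluence, then exposed to compounds in DMSO for 72 h. MTT (5 mg/mL stock) added 4 h, formazan solubilized, absorbance at 570 nm. Octuplicate wells, mean and SD; IC50 by linear regression.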

[3] = system: HCT-116; experiment: Cytotoxicity against human HCT116 cells after 72 hrs by MTT assay; format: functional, cell-based; details: HCT-116, 72 h; procedure, shortened: as §1

| SMILES | IC50 [1] [µM] | IC50 [2] [µM] | IC50 [3] [µM] |
| --- | --- | --- | --- |
| O=C(/C=C/c1ccc(O)c(O)c1)O[C@@H]1C[C@](O)(C(=O)O)C[C@@H](O)[C@H]1OC(=O)c1cc(O)c(O)c(O)c1 | 23.5 | 134 | 154 |
| O=C(/C=C/c1ccc(O)c(O)c1)O[C@@H]1C[C@](O)(C(=O)O)C[C@@H](O)[C@H]1O [CHLOROGENIC ACID] | 39.5 | 353 | 367 |
| O=C(O[C@@H]1Cc2c(O)cc(O)cc2O[C@@H]1c1cc(O)c(O)c(O)c1)c1cc(O)c(O)c(O)c1 [EPIGALOCATECHIN GALLATE] | – | 195 | 161 |
| COC(=O)[C@]1(O)C[C@@H](O)[C@@H](OC(=O)c2cc(O)c(O)c(O)c2)[C@H](OC(=O)/C=C/c2ccc(O)c(O)c2)C1 | 12.9 | 160 | 190 |
